In ChEMBL document CHEMBL1833877, “Antinociceptive properties of bergenin” (J Nat Prod, 2011):
Calls of active or inactive are those of the source.

What was measured:
Mus musculus [1] = assay: Antinociceptive activity against formalin-induced pain in mouse assessed as paw licking during early phase (0 to 10 mins) at 50 mg/kg, ip administered 40 mins before formalin challenge; format: functional, organism-based; design: dose 50 mg/kg
Summary of the method: (§1)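 Mice were acclimated 30 min in an observation chamber, then given 20 μL of 2.5% formalin sc into the dorsal hind paw. Dosing was ip (2% DMSO/saline vehicle) 40 min beforehand. Time spent licking the injected paw was scored over 0–10 min and 10–60 min. n = 6/group, means ± SEM, ANOVA with Tukey.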

Mus musculus [2] = assay: Antinociceptive activity in ip dosed mouse assessed as inhibition of acetic acid-induced abdominal constrictions administered 40 mins before acetic acid challenge measured for 30 mins; format: functional, organism-based; conditions: Abdomen
Summary of the method: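 Dosing was ip in 2% DMSO/saline 40 min before ip acetic acid (0.8% v/v, 10 mL/kg). Writhes (abdominal contraction with hind-limb stretching) were counted over 0–30 min. n = 6 mice/group, means ± SEM, ANOVA with Tukey.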

Mus musculus [3] = assay: Antinociceptive activity against formalin-induced pain in mouse assessed as paw licking during early phase (0 to 10 mins) at 100 mg/kg, ip administered 40 mins before formalin challenge; format: functional, organism-based; design: dose 100 mg/kg; summary of the method: as §1
Mus musculus [4] = assay: Antinociceptive activity against formalin-induced pain in mouse assessed as paw licking during late phase (10 to 60 mins) at 50 mg/kg, ip administered 40 mins before formalin challenge; format: functional, organism-based; design: dose 50 mg/kg; summary of the method: as §1
Mus musculus [5] = assay: Antinociceptive activity against formalin-induced pain in mouse assessed as paw licking during late phase (10 to 60 mins) at 100 mg/kg, ip administered 40 mins before formalin challenge; format: functional, organism-based; design: dose 100 mg/kg; summary of the method: as §1
Mus musculus [6] = assay: Neurotoxicity in mouse assessed as effect on motor coordination by measuring reduced latency at 100 mg/kg, ip after 40 mins by rotarod test; format: toxicity, organism-based; design: dose 100 mg/kg, route intraperitoneal; conditions: in vivo
Summary of the method: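 Mice were pre-selected 24 h earlier for staying on the bar for two 120 s periods. Rotarod was a 3 cm bar at 5 rpm. Mice were tested 40 min after ip dosing, with diazepam 10 mg/kg ip as reference. Time on the rod was recorded up to 120 s. n = 6/group.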

Mus musculus [7] = assay: Antinociceptive activity against Freund's complete adjuvant-induced paw inflammation in mouse assessed as reduction in mechanical hyperalgesia at 50 mg/kg, ip administered 40 mins before CFA challenge measured after 2 to 6 hrs; format: functional, organism-based; design: dose 50 mg/kg
Summary of the method: (§2)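 Mice, lightly halothane-anesthetized, got 20 μL complete Freund's adjuvant (1 mg/mL heat-killed M. tuberculosis in paraffin oil/mannide monooleate) sc into the right hind plantar surface. Treatment was ip in 2% DMSO/saline 40 min before CFA. Mechanical threshold was read with von Frey filaments by the up-down method at 2, 4 and 6 h. n = 6 mice/group, means ± SEM, two-way ANOVA with Bonferroni.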

Mus musculus [8] = assay: Antinociceptive activity against Freund's complete adjuvant-induced paw inflammation in mouse assessed as reduction in mechanical hyperalgesia at 100 mg/kg, ip administered 40 mins before CFA challenge measured after 2 to 6 hrs; format: functional, organism-based; design: dose 100 mg/kg; summary of the method: as §2
Mus musculus [9] = assay: Antinociceptive activity against Freund's complete adjuvant-induced paw inflammation in mouse assessed as reduction in paw edema at 50 mg/kg, ip administered 40 mins before CFA challenge measured after 2 hrs; format: functional, organism-based; design: dose 50 mg/kg
Summary of the method: (§3)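 CFA (20 μL, 1 mg/mL heat-killed M. tuberculosis) was injected sc into the right hind plantar surface. Treatment was ip in 2% DMSO/saline 40 min before. Paw volume was read by plethysmometer before and after CFA, and edema taken as the volume difference (mm3/paw). n = 6 mice/group, means ± SEM, two-way ANOVA with Bonferroni.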

Mus musculus [10] = assay: Antinociceptive activity against Freund's complete adjuvant-induced paw inflammation in mouse assessed as reduction in paw edema at 50 mg/kg, ip administered 40 mins before CFA challenge measured after 4 hrs; format: functional, organism-based; design: dose 50 mg/kg; summary of the method: as §3
Mus musculus [11] = assay: Antinociceptive activity against Freund's complete adjuvant-induced paw inflammation in mouse assessed as reduction in paw edema at 50 mg/kg, ip administered 40 mins before CFA challenge measured after 6 hrs; format: functional, organism-based; design: dose 50 mg/kg; summary of the method: as §3
Mus musculus [12] = assay: Antinociceptive activity against Freund's complete adjuvant-induced paw inflammation in mouse assessed as reduction in paw edema at 100 mg/kg, ip administered 40 mins before CFA challenge measured after 2 hrs; format: functional, organism-based; design: dose 100 mg/kg; summary of the method: as §3
Mus musculus [13] = assay: Antinociceptive activity against Freund's complete adjuvant-induced paw inflammation in mouse assessed as reduction in paw edema at 100 mg/kg, ip administered 40 mins before CFA challenge measured after 4 hrs; format: functional, organism-based; design: dose 100 mg/kg; summary of the method: as §3
Mus musculus [14] = assay: Antinociceptive activity against Freund's complete adjuvant-induced paw inflammation in mouse assessed as reduction in paw edema at 100 mg/kg, ip administered 40 mins before CFA challenge measured after 6 hrs; format: functional, organism-based; design: dose 100 mg/kg; summary of the method: as §3
Mus musculus [15] = assay: Effect on baseline nociceptive threshold in Freund's complete adjuvant-induced mouse at 50 to 100 mg/kg, ip administered 40 mins before CFA challenge measured 2 to 6 hrs; format: functional, organism-based
Mus musculus [16] = assay: Inhibition of IL1-beta production in Freund's complete adjuvant-induced mouse at 50 mg/kg, ip administered 40 mins before CFA challenge measured after 2 hrs by ELISA; format: functional, organism-based; design: dose 50 mg/kg
Summary of the method: (§4)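 CFA was given intraplantar, with ip dosing (2% DMSO/saline vehicle) 40 min earlier. At 2 h, paw skin was taken under terminal halothane anesthesia. Tissue was extracted (100 mg/mL PBS with 0.4 M NaCl, 0.05% Tween 20 and protease inhibitors) and centrifuged at 3000g for 10 min. Supernatant was assayed by mouse ELISA, in pg/mL. n = 6/group.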

Mus musculus [17] = assay: Inhibition of IL1-beta production in Freund's complete adjuvant-induced mouse at 100 mg/kg, ip administered 40 mins before CFA challenge measured after 2 hrs by ELISA; format: functional, organism-based; design: dose 100 mg/kg; summary of the method: as §4
Mus musculus [18] = assay: Inhibition of TNF-alpha production in Freund's complete adjuvant-induced mouse at 50 mg/kg, ip administered 40 mins before CFA challenge measured after 2 hrs by ELISA; format: functional, organism-based; design: dose 50 mg/kg; summary of the method: as §4
Mus musculus [19] = assay: Inhibition of TNF-alpha production in Freund's complete adjuvant-induced mouse at 100 mg/kg, ip administered 40 mins before CFA challenge measured after 2 hrs by ELISA; format: functional, organism-based; design: dose 100 mg/kg; summary of the method: as §4
Mus musculus [20] = assay: Inhibition of IL10 production in Freund's complete adjuvant-induced C57BL/6 mouse paw at 100 mg/kg, ip administered 40 mins before CFA challenge measured after 3 hrs by ELISA; format: functional, organism-based; design: dose 100 mg/kg
Summary of the method: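 C57BL/6 wild-type mice received an ip dose 40 min before intraplantar CFA. Paw tissue IL-10 was read by ELISA 3 h after CFA, on protein extracts in PBS/0.4 M NaCl/Tween 20 with protease inhibitors. A saline group got 20 μL intraplantar saline instead. n = 6/group, means ± SEM, two-way ANOVA with Bonferroni.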

Mus musculus [21] = assay: Antinociceptive activity against Freund's complete adjuvant-induced paw inflammation in IL10-deficient C57BL/6 mouse assessed as reduction in mechanical hyperalgesia at 100 mg/kg, ip administered 40 mins before CFA challenge measured 2 to 6 hrs; format: functional, organism-based; design: dose 100 mg/kg; summary of the method: as §2
Mus musculus [22] = assay: Toxicity in mouse assessed as reduction in corporal mass at 50 mg/kg, ip for seven consecutive days relative to control; format: organism-based; design: dose 50 mg/kg, route intraperitoneal; conditions: in vivo
Summary of the method: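 Male mice (22–28 g) weighed and dosed once daily ip for seven consecutive days with test agent or vehicle (2% DMSO in saline). Body mass, general appearance and toxic signs followed and compared with vehicle-treated mice. Data are means ± SEM, 6–9 animals per group.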

Mus musculus [23] = assay: Toxicity in mouse assessed as change in general appearance at 50 mg/kg, ip for seven consecutive days relative to control; format: organism-based; design: dose 50 mg/kg, route intraperitoneal; conditions: in vivo
Summary of the method: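 Mice were weighed and dosed ip once daily for 7 consecutive days, vehicle controls alongside, and monitored for toxic signs and general appearance. At the end, retro-orbital blood was taken under light anesthesia for leukocyte counts. Serum, from blood centrifuged at 2500 rpm for 15 min without anticoagulant, was used for ALT and AST.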

COc1c(O)cc2c(c1O)[C@@H]1O[C@H](CO)[C@@H](O)[C@H](O)[C@H]1OC2=O [BERGENIN]
Non-toxic: Activity (Mus musculus [6]) | Activity (Mus musculus [22]) | Activity (Mus musculus [23])
active: Activity (Mus musculus [1]) | Activity (Mus musculus [2]) Dose-dependent effect | Activity (Mus musculus [3]) | Activity (Mus musculus [4]) | Activity (Mus musculus [5]) | Activity (Mus musculus [7]) | Activity (Mus musculus [8]) | Activity (Mus musculus [9]) | Activity (Mus musculus [10]) | Activity (Mus musculus [12]) | Activity (Mus musculus [13]) | inhibition (Mus musculus [16]) | inhibition (Mus musculus [17]) | inhibition (Mus musculus [18]) | inhibition (Mus musculus [19]) | Activity (Mus musculus [21])
inactive: Activity (Mus musculus [11]) | Activity (Mus musculus [14]) | Activity (Mus musculus [15]) | inhibition (Mus musculus [20])
